Sampled rows, rich in hits. Any-hit rate of the full collection: about 2%.
IMP-1 inhibitor: blocks Pseudomonas aeruginosa IMP-1 metallo-beta-lactamase; purified IMP-1, nitrocefin hydrolysis, epi-absorbance fluorescence; inhibition, % at 5.6 µM; actives 0.45% (n = 290,000);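 active means inhibition above the mean plus 3 SD of all compounds in the same screening run, cut at about 4.5% in these data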;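 further: 0% = IMP-1 with DMSO and 100% = DMSO wells lacking enzyme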
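Test system: recombinant IMP-1 enzyme, purified / Medium: HEPES buffer pH 7.1 with ZnSO4 and Brij 35 / Doses: single dose, 5.6 µM / Times: 25 °C, 15 min preincubation, 25 min reaction / Detection: Epi-absorbance via hydrolysed-nitrocefin quenching of white-plate fluorescence, 480/530 nm, EDTA stop / Evaluation: percent inhibition from optical density relative to buffer-blank wells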
MIN6 prolif-1: MIN6 beta-cell proliferation induction; MIN6 cells proliferation, ATPlite luminescence, 48 h; cells starved in 0.2% serum; 100% = growth in 10% serum; proliferation, % at 10 µM; actives 0.29% (n = 330,000);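 active means compounds whose signal lies at least 3.5 SD above the mean of all wells on their plate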;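 further: 0% = DMSO-treated cells in low-serum medium and 100% = 10% serum control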
HKDC1 inh: HKDC1 (human) hexokinase inhibition | inhibition, % at 20 µM | recombinant HKDC1, G6PDH/diaphorase resazurin coupled fluorescence | AID 493160 | actives 0.16% (n = 340,000) | Q2TB90;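 active means inhibition above about 35% when tested at 20 µM, limit read from the data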;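 further: plate controls were DMSO wells with enzyme for no effect and DMSO wells lacking enzyme for full effect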
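Assay system: in-house recombinant HK5 (HKDC1) enzyme. Input: HKDC1 at 5 µg/mL. Medium: Tris pH 8.0 buffer with MgCl2, Tween-20, BSA, BME. Dosing: single 20 µM dose. Schedule: 90 min reaction incubation at room temperature, dark. Signal: resazurin-to-resorufin fluorescence via G6PDH and diaphorase coupling, 525/613 nm. Controls: DMSO-enzyme wells negative, buffer-substituted wells positive.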
VIM-2 inhibitor: inhibitors of Pseudomonas aeruginosa VIM-2 metallo-beta-lactamase. inhibition, % at 5.6 µM. purified VIM-2, nitrocefin hydrolysis, epi-absorbance fluorescence. actives 0.89% (n = 290,000);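 active means inhibition above the mean of all tested compounds plus 3 SD, cutoff set per screening run, cut at about 7.5% in these data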;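 further: red hydrolysis product quenches plate fluorescence so inhibitors raise well fluorescence; 0% = enzyme with DMSO and 100% = DMSO without enzyme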
ATG4B inh: ATG4B (human) cysteine protease inhibition. Q9Y4P1. ATG4B cleavage of LC3-PLA2, NBD-HPC fluorescence, 1 h. inhibition, % at 8.33 µM. actives 0.51% (n = 340,000). AID 504462; in the data active means inhibition above about 40%
Target sequence (Q9Y4P1 whole entry, looked up): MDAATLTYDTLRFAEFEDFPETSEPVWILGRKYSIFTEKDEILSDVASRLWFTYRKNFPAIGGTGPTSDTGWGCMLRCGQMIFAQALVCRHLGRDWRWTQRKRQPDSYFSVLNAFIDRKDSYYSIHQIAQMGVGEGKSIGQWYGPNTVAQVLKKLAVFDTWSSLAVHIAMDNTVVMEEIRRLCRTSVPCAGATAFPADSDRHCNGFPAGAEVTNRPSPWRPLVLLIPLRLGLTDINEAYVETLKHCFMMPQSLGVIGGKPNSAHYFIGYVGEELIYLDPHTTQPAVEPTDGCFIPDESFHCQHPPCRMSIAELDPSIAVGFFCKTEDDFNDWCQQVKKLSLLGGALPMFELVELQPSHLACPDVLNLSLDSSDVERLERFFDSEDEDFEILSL
PvdQ inh: blocks Pseudomonas aeruginosa PvdQ acylase activity. actives 0.063% (n = 340,000). purified PvdQ acylase, fluorescence plate reader. inhibition, % at 10 µM; in the data active means inhibition above about 30%, passing the limit was not always enough;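 further: 0% = vehicle neutral wells and 100% = reference inhibitor wells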
MIN6 prolif-2: confirmation of inducers of beta-cell replication in MIN6 cells; shares compounds with MIN6 prolif-1; MIN6 beta-cell proliferation, ATPlite luminescence, 48 h; cells kept in 0.2% serum; scaled between 0.2% and 10% serum; 920 tested, under 10 active; proliferation increase, % at 50 µM; AID 463095;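 active means proliferation increase above 40% at any of the four tested concentrations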
HKDC1 act conf: confirmation of human HKDC1 activators | shares compounds with HKDC1 inh | recombinant HKDC1, G6PDH/diaphorase resazurin fluorescence; stronger effect = lower value | inhibition, % at 20 µM | actives 14% (n = 740) | AID 504708;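 active means inhibition at or below a set negative limit, negative inhibition meaning the enzyme was activated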
PLA2 ctr: counter-screen for ATG4B inhibitors: human phospholipase A2; shares compounds with ATG4B inh; purified PLA2, NBD-C6-HPC fluorescence, 45 min; inhibition, % at 8.33 µM; actives 66% (n = 1,600); AID 588402; in the data active means inhibition above about 50%
Target sequence (P04054 whole entry, looked up): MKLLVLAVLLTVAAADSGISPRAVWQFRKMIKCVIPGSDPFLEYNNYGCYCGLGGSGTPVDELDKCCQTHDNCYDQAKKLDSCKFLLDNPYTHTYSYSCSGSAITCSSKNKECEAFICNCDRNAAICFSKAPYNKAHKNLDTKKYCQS
Starred values were filed as active, the others as inactive; . = not tested or not shown.

SMILES | IMP-1 inhibitor | MIN6 prolif-1 | HKDC1 inh | VIM-2 inhibitor | ATG4B inh | PvdQ inh | MIN6 prolif-2 | others
O=c1nc(/C=C/c2cc([N+](=O)[O-])ccc2Cl)cc(C(F)(F)F)[nH]1 | -2 | -6 | 30 | -2 | -1 | 1 | . | HKDC1 act conf=17
Nc1ccc(S(=O)(=O)N2CCCc3ccccc32)cc1 | -3 | 14* | -4 | -5 | -4 | 10 | -2
COc1ccccc1NC(=O)CCCN1C(=O)C(c2ccccc2)Oc2cccnc21 (stereo not drawn) | -3 | 13* | -3 | -1 | 12 | -11 | -6
Fc1ccc(-n2c(-c3ccc4ccccc4n3)n[nH]c2=S)cc1 | 0 | 7.9* | -1 | 1 | -6 | 0 | -1
COC(=O)CCCC1=CC2=CC(=O)C(C)(OC(=O)c3cccs3)C(=O)C2=CN1c1ccc(OC)cc1 (stereo not drawn) | . | -3 | 19 | . | -14 | -2 | .
COCCCNC(=O)CN(c1ccc(F)cc1)S(=O)(=O)c1ccc2c(c1)OCCO2 | -4 | 6.0* | -1 | -2 | 1 | -16 | -1
Cc1cc(OCC(=O)NCCCN2CCCC2=O)c2c(C)c(C)c(=O)oc2c1 | -1 | -3 | -1 | 5 | -8 | -16 | .
COc1ccc(-c2csc(NC(=O)CCN3C(=O)C4CC=CCC4C3=O)n2)cc1OC (stereo not drawn) | . | 13* | 1 | . | -10 | -15 | -4
CCOc1ccc(CCNC(=O)CCNS(=O)(=O)c2ccc(Br)cc2)cc1OCC | -3 | 7 | -2 | -1 | -9 | -8 | .
COc1ccc(COC(=O)C2=C(C)NC(=O)NC2c2ccc(OC)c(OC)c2)cc1 (stereo not drawn) | -2 | 6.2* | -3 | -2 | -1 | 14 | 3
COc1ccc(-c2nn3c(-c4cccc(C)c4)nnc3s2)cc1OC | -2 | 3 | 12 | 4 | 1 | 11 | .
CCN(CC(=O)NC1CCS(=O)(=O)C1)C(C)C(=O)Nc1ccc(F)cc1 (stereo not drawn) | . | 2 | 0 | . | 3 | -22 | .
CC(C)OP(=O)(c1ccc(N(C)C)cc1)C(O)c1ccc(Br)cc1 (stereo not drawn) | -2 | 9.0* | -5 | -1 | -7 | -10 | -1
COc1ccc(-c2cc(C)nc(SCc3cccc(C(=O)O)c3)n2)cc1 | -4 | -3 | -5 | 2 | 10 | -11 | .
COc1ccc(C2=CC3=C(Br)C(=O)C(C)(OC(=O)c4cccs4)C(=O)C3=CO2)cc1 (stereo not drawn) | . | -3 | 50* | . | 83* | 7 | . | HKDC1 act conf=4;PLA2 ctr=90*
CCN1/C(=C/c2ccc3cc(C)ccc3[n+]2CC)Sc2ccccc21 | 0 | -6 | -27 | 2 | 15 | -6 | .
C=CCNc1nc(-c2ccccc2)c(C(=O)OCC)cc1C#N | -2 | 5.3* | 1 | -3 | -4 | -5 | -6
Cc1cc(OCC(=O)NCc2cccnc2)c2c(C)cc(=O)oc2c1 | -2 | 1 | -4 | 2 | 7 | 0 | .
Cc1cc(C)c(C(=O)CN2C(=O)NC3(CCCCCC3)C2=O)cc1C | -3 | -1 | -8 | -2 | 3 | -5 | .
COc1ccc(-n2nnc3c(SCC(=O)Nc4ccccc4F)ncnc32)cc1 | -2 | 0 | 0 | -3 | -8 | -14 | .
Cc1ccc(N(CC(=O)NCc2ccccn2)S(=O)(=O)c2ccccc2)cc1Cl | -1 | -3 | -3 | 0 | -1 | -5 | .
COC(=O)CCC(=O)OC1(C)C(=O)C2=CN(c3ccc(OC)cc3)C(c3ccc(OC)cc3)=CC2=C(Br)C1=O (stereo not drawn) | . | -2 | 35 | . | 3 | 5 | . | HKDC1 act conf=8
O=C(CN1CCC(Cc2ccccc2)CC1)N1CCc2ccccc2C1 | -3 | 9.0* | 19 | 1 | 5 | 3 | -5
Cc1nn(-c2ccccc2)nc1C(=O)Nc1nnc(C(F)(F)F)s1 | -2 | -4 | 0 | -2 | 7 | -7 | .
CC(=O)c1coc2c1cc(O)c1ccccc12 | -4 | -5 | 16 | 1 | -23 | -4 | .
SMILES | IMP-1 inhibitor | MIN6 prolif-1 | HKDC1 inh | VIM-2 inhibitor | ATG4B inh | PvdQ inh | MIN6 prolif-2 | others
c1ccc(Cn2nnnc2CN2CCCC2)cc1 | -2 | 4.8* | -10 | -2 | -5 | -2 | 2
Nc1c(-c2cccc(Cl)c2)cnc2c(-c3ccccc3)cnn12 | -1 | 0 | 0 | -1 | -6 | -3 | .
CCN(CC)CCN(C(=O)CN1C(=O)c2ccccc2C1=O)c1nc2cc3c(cc2s1)OCO3 | -1 | 10* | 5 | -2 | -5 | -9 | -2
O=C(c1cc(-c2ccc(Cl)cc2)on1)N1CCc2ccccc2C1 | -2 | -1 | -7 | -2 | -4 | -3 | .
COC(C(=O)Nc1ccnn1C1CCN(Cc2ccc(C)s2)CC1)c1ccccc1 (stereo not drawn) | 0 | 9.2* | -3 | 0 | -5 | -4 | -3
O=C(/C=C/c1ccc(Br)cc1)NC(=S)Nc1ccc(S(=O)(=O)Nc2nccs2)cc1 | -1 | -1 | 30 | 0 | 37 | -10 | . | HKDC1 act conf=40
O=C(CSc1nc(=O)n(CCCN2CCOCC2)c2c1CCCC2)Nc1ccc(F)cc1 | . | 2 | -3 | . | -2 | -10 | .
C=CCOc1ccc(C2/C(=C(\O)c3ccc4c(c3)OCCO4)C(=O)C(=O)N2CCCN2CCOCC2)cc1 (stereo not drawn) | -3 | 0 | -5 | -5 | -2 | 7 | .
O=C(CSc1nnc(NC(=O)C2CC2)s1)Nc1ccccc1 | -2 | -7 | -4 | 1 | -11 | -4 | .
CCN(CC)S(=O)(=O)c1ccc(OC(C)C)c(NC(=O)C2=COCCO2)c1 | . | 16* | 0 | . | -6 | -4 | -6
CCOC(=O)CSc1nc2ccccc2c(=O)n1C1CCCC1 | -2 | 5.3* | 2 | -1 | 44* | 1 | -6 | PLA2 ctr=65*
CN(C)c1ccc(CNC(=O)c2cc(S(=O)(=O)N3CCOCC3)cn2C)cc1 | -1 | 3 | 2 | -1 | -4 | -8 | .
CCOC(=O)c1c(S(=O)(=O)NCCc2ccccc2)c(C)n(C)c1C | -2 | 12* | -4 | -1 | -11 | -3 | -5
O=S(=O)(c1ccccc1)N1CCN(c2cccc(Cl)c2)CC1 | -3 | 7.2* | -2 | -1 | 51* | 5 | -6 | PLA2 ctr=61*
CC(=O)Nc1ccc(Oc2cnccn2)cc1 | -2 | 0.0* | -8 | 1 | 11 | 21 | 2
